Assay results from article PMC6045484 (ACS Omega, 2018).
Converted amounts (≈) assume the structure as drawn.

Key:
P. falciparum (D6) = assay: in vitro antimalarial activity, plasmodial LDH; assay type: cell-based, Plasmodium falciparum
P. falciparum (W2) = assay: in vitro antimalarial activity, plasmodial LDH; assay type: cell-based, Plasmodium falciparum
How it was run: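 P. falciparum-infected erythrocytes (2% parasitemia, 2% hematocrit) in RPMI 1640 with 10% human serum and 60 μg/mL amikacin. Exposed to test compound dilutions for 72 h at 37 °C under 90% N2/5% O2/5% CO2. LDH measured with Malstat reagent (30 min, room temperature), then NBT/PES for 1 h in the dark, stopped with 5% acetic acid, read at 650 nm. IC50 from dose-response curves.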

[1] = system: SK-MEL, KB, BT-549, SK-OV-3, VERO and LLC-PK1 cells; assay: cytotoxicity, neutral red uptake assay; assay type: cell-based, mammalian; details: highest test concentration 4760 ng/mL
How it was run: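 Cells seeded at 25 000/well and allowed 24 h to reach confluence. Test compound was then added and incubated 48 h. Viable cells were counted by a modified neutral red uptake method. The panel was four human cancer lines and two noncancerous mammalian kidney lines. Doxorubicin served as positive control and DMSO as negative control.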

[2] = system: P. berghei (sensitive strain); assay: blood-schizontocidal activity against P. berghei infection in mice; assay type: in vivo, Plasmodium berghei; details: Swiss mice
How it was run: (§1)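 Swiss mice of either sex (about 15–20 g, same age), six per group, inoculated intraperitoneally on day 0 with 1 × 10^7 infected erythrocytes from a donor mouse. Oral test compound at 100, 50, 25 or 10 mg/kg, CQ diphosphate (10 mg/kg/day × 4) or vehicle started 4 h later, on D0 to D+3. Giemsa tail-blood smears on D+4 and D+7. Curative: parasites eliminated, no relapse, all mice surviving to D+60.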

[3] = system: multidrug-resistant P. yoelii nigeriensis; assay: blood-schizontocidal activity against P. yoelii nigeriensis infection in mice; assay type: in vivo, Plasmodium yoelii nigeriensis; details: Swiss mice
How it was run: as §1

[4] = system: L. donovani promastigotes; assay: in vitro antileishmanial activity, alamarBlue assay; assay type: cell-based, Leishmania donovani; details: Leishmania donovani, 48 h
C. albicans ATCC90028 = assay: in vitro antifungal activity; assay type: cell-based, Candida albicans
How it was run: (§2)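 Modified NCCLS broth method in Sabouraud dextrose. Inoculum set by OD630 to 1.5 × 10^3 CFU/mL. Test compound serially diluted in 20% DMSO/saline, duplicate wells, up to 20 μg/mL. Incubated 70–74 h at 35 °C; 530 nm read before and after. IC50 is 50% growth inhibition; MIC is no detectable growth. MFC from clear wells subcultured on agar. Amphotericin B control.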

C. neoformans ATCC90113 = assay: in vitro antifungal activity; assay type: cell-based, Cryptococcus neoformans
How it was run: as §2

A. fumigatus ATCC 90906 = assay: in vitro antifungal activity; assay type: cell-based, Aspergillus fumigatus
How it was run: as §2

SA (ATCC29213) = assay: in vitro antibacterial activity; assay type: cell-based; details: Staphylococcus aureus
How it was run: (§3)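 Test compound serially diluted in 20% DMSO/saline and plated in duplicate, up to 20 μg/mL. Inoculum in cation-adjusted Mueller–Hinton broth, pH 7.3, set by OD630 to 5 × 10^5 CFU/mL. Incubated 16–20 h at 35 °C; 530 nm read before and after. IC50 is 50% growth inhibition; MIC is no detectable growth. MBC from clear wells subcultured on agar. Ciprofloxacin control.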

MRSA (ATCC33591) = assay: in vitro antibacterial activity; assay type: cell-based, methicillin-resistant Staphylococcus aureus
How it was run: as §3

[5] = system: M. intracellulare (ATCC23068); assay: in vitro antibacterial activity, modified alamarBlue procedure; assay type: cell-based, Mycobacterium intracellulare
How it was run: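 Modified alamarBlue microplate method. Test compound serially diluted in 20% DMSO/saline, duplicate wells, up to 20 μg/mL. Inoculum 2.0 × 10^6 CFU/mL in Middlebrook 7H9 with OADC, pH 7.3, containing 5% alamarBlue. Incubated 70–74 h at 37 °C, 10% CO2; fluorescence 544ex/590em read before and after. MIC: no blue-to-pink change. MBC by subculturing blue wells on agar. Ciprofloxacin control.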

C. glabrata ATCC90030 = assay: in vitro antifungal activity; assay type: cell-based, Candida glabrata
How it was run: as §2

C. krusei ATCC6258 = assay: in vitro antifungal activity; assay type: cell-based, Candida krusei
How it was run: as §2

[6] = highest test concentration 20 μg/mL
[7] = methicillin-resistant S. aureus, highest test concentration 20 μg/mL

CCCCCCCCOc1c(OC)cc(NC(C)CCCN)c2nc(C(C)(C)C)ccc12 (stereo not shown) [compound 49, N^4-(2-tert-Butyl-6-methoxy-5-(octyloxy)quinolin-8-yl)pentane-1,4-diamine]
IC50 (P. falciparum (D6); Plasmodium falciparum, D6, 72 h, read-out: P. falciparum (D6) IC50): 0.053 µg/mL (≈ 0.119 µM)
IC50 (P. falciparum (W2); Plasmodium falciparum, W2, 72 h, read-out: P. falciparum (W2) IC50, CQ-resistant W2 strain, 72 h): 0.04 µg/mL (≈ 0.0902 µM)
cytotoxicity CTX [1]: NC (NC, not cytotoxic up to 4760 ng/mL (4.76 μg/mL))
P. berghei blood-schizontocidal activity (mice cured/treated) ([2]; 10 mg/kg/day × 4, oral): active (4/6)
P. berghei blood-schizontocidal activity (mice cured/treated) ([2]; 25 mg/kg/day × 4, oral): curative (6/6)
P. berghei blood-schizontocidal activity (mice cured/treated) ([2]; 50 mg/kg/day × 4, oral): curative (6/6)
P. berghei blood-schizontocidal activity (mice cured/treated) ([2]; 100 mg/kg/day × 4, oral): curative (6/6)
P. yoelii nigeriensis blood-schizontocidal activity (mice cured/treated) ([3]; 25 mg/kg/day × 4, oral): inactive (0/6)
P. yoelii nigeriensis blood-schizontocidal activity (mice cured/treated) ([3]; 50 mg/kg/day × 4, oral): active (3/6)
P. yoelii nigeriensis blood-schizontocidal activity (mice cured/treated) ([3]; 100 mg/kg/day × 4, oral): active (4/6)
IC50 ([4]; read-out: L. donovani IC50, promastigotes, 48 h): 5.2 µg/mL (≈ 11.7 µM)
IC90 ([4]; read-out: L. donovani IC90, promastigotes, 48 h): > 40 µg/mL
IC50 (C. albicans ATCC90028; Candida albicans, ATCC90028, read-out: C. albicans IC50): 7.44 µg/mL (≈ 16.8 µM)
MFC (C. albicans ATCC90028; Candida albicans, ATCC90028, read-out: C. albicans MFC): 10 µg/mL (≈ 22.5 µM)
MIC (C. albicans ATCC90028; Candida albicans, ATCC90028, read-out: C. albicans MIC): 10 µg/mL (≈ 22.5 µM)
IC50 (C. neoformans ATCC90113; Cryptococcus neoformans, ATCC90113, read-out: C. neoformans IC50): 2.15 µg/mL (≈ 4.85 µM)
MFC (C. neoformans ATCC90113; Cryptococcus neoformans, ATCC90113, read-out: C. neoformans MFC): 5 µg/mL (≈ 11.3 µM)
MIC (C. neoformans ATCC90113; Cryptococcus neoformans, ATCC90113, read-out: C. neoformans MIC): 5 µg/mL (≈ 11.3 µM)
IC50 (A. fumigatus ATCC 90906; Aspergillus fumigatus, ATCC90906, read-out: A. fumigatus IC50): > 20 µg/mL
MFC (A. fumigatus ATCC 90906; Aspergillus fumigatus, ATCC90906, read-out: A. fumigatus MFC): > 20 µg/mL
MIC (A. fumigatus ATCC 90906; Aspergillus fumigatus, ATCC90906, read-out: A. fumigatus MIC): > 20 µg/mL
IC50 (SA (ATCC29213); ATCC29213, read-out: IC50 (concentration that affords 50% growth inhibition), SA): 3.4 µg/mL (≈ 7.66 µM)
MBC (SA (ATCC29213); ATCC29213, read-out: MBC (minimum bactericidal concentration), SA): 10 µg/mL (≈ 22.5 µM)
MIC (SA (ATCC29213); ATCC29213, read-out: MIC, SA): 5 µg/mL (≈ 11.3 µM)
MIC (MRSA (ATCC33591); Staphylococcus aureus, ATCC33591|MRSA, read-out: MIC, MRSA): 5 µg/mL (≈ 11.3 µM)
IC50 ([5]; Mycobacterium intracellulare, ATCC23068, read-out: IC50 (concentration that affords 50% growth inhibition), M. intracellulare): 7.43 µg/mL (≈ 16.7 µM)
MBC ([5]; Mycobacterium intracellulare, ATCC23068, read-out: MBC (minimum bactericidal concentration), M. intracellulare): 20 µg/mL (≈ 45.1 µM)
MIC ([5]; Mycobacterium intracellulare, ATCC23068, read-out: MIC, M. intracellulare): 10 µg/mL (≈ 22.5 µM)

CCCCCCCCOc1c(OC)cc(NC(C)CCCNC(=O)C(N)CCCCN)c2nc(C(C)(C)C)ccc12 (stereo not shown) [compound 117, 2,6-Diamino-N-(4-(2-tert-butyl-6-methoxy-5-(octyloxy)quinolin-8-lamino)pentyl)-hexanamide]
P. falciparum (D6) IC50 (P. falciparum (D6); CQ-sensitive D6 strain, 72 h): NA (NA, not active)
P. falciparum (W2) IC50 (P. falciparum (W2); CQ-resistant W2 strain, 72 h): NA (NA, not active)
cytotoxicity CTX [1]: NC (NC, not cytotoxic up to 4760 ng/mL (4.76 μg/mL))
C. albicans IC50 (C. albicans ATCC90028): NA (NA, no activity at the highest test concentration of 20 μg/mL)
C. albicans MFC (C. albicans ATCC90028): NA (NA, no activity at the highest test concentration of 20 μg/mL)
C. albicans MIC (C. albicans ATCC90028): NA (NA, no activity at the highest test concentration of 20 μg/mL)
C. glabrata IC50 (C. glabrata ATCC90030): NA (NA, no activity at the highest test concentration of 20 μg/mL)
C. glabrata MFC (C. glabrata ATCC90030): NA (NA, no activity at the highest test concentration of 20 μg/mL)
C. glabrata MIC (C. glabrata ATCC90030): NA (NA, no activity at the highest test concentration of 20 μg/mL)
C. krusei IC50 (C. krusei ATCC6258): NA (NA, no activity at the highest test concentration of 20 μg/mL)
C. krusei MFC (C. krusei ATCC6258): NA (NA, no activity at the highest test concentration of 20 μg/mL)
C. krusei MIC (C. krusei ATCC6258): NA (NA, no activity at the highest test concentration of 20 μg/mL)
C. neoformans IC50 (C. neoformans ATCC90113): 11.92 µg/mL
C. neoformans MFC (C. neoformans ATCC90113): >20 µg/mL
C. neoformans MIC (C. neoformans ATCC90113): >20 µg/mL
A. fumigatus IC50 (A. fumigatus ATCC 90906): NA (NA, no activity at the highest test concentration of 20 μg/mL)
A. fumigatus MFC (A. fumigatus ATCC 90906): NA (NA, no activity at the highest test concentration of 20 μg/mL)
A. fumigatus MIC (A. fumigatus ATCC 90906): NA (NA, no activity at the highest test concentration of 20 μg/mL)
IC50 (concentration that affords 50% growth inhibition), SA (SA (ATCC29213); [6]): NA (NA, no activity at the highest test concentration of 20 μg/mL)
MBC (minimum bactericidal concentration), SA (SA (ATCC29213); [6]): NA (NA, no activity at the highest test concentration of 20 μg/mL)
MIC, SA (SA (ATCC29213); [6]): NA (NA, no activity at the highest test concentration of 20 μg/mL)
IC50 (concentration that affords 50% growth inhibition), MRSA (MRSA (ATCC33591); [7]): NA (NA, no activity at the highest test concentration of 20 μg/mL)
MBC (minimum bactericidal concentration), MRSA (MRSA (ATCC33591); [7]): NA (NA, no activity at the highest test concentration of 20 μg/mL)
MIC, MRSA (MRSA (ATCC33591); [7]): NA (NA, no activity at the highest test concentration of 20 μg/mL)
IC50 (concentration that affords 50% growth inhibition), M. intracellulare [5, 6]: NA (NA, no activity at the highest test concentration of 20 μg/mL)
MBC (minimum bactericidal concentration), M. intracellulare [5, 6]: NA (NA, no activity at the highest test concentration of 20 μg/mL)
MIC, M. intracellulare [5, 6]: NA (NA, no activity at the highest test concentration of 20 μg/mL)
